The target in test [1] is T1, Adrenergic receptor alpha-1 (Rattus norvegicus) (UniProt P15823+P23944+P43140). As to the kind of experiment: In vivo inhibitory activity in rats against elevation of blood pressure caused by phenylephrine (30 ug/kg, iv) through Alpha-1 adrenergic receptor, after 1 hr oral administration at dose of 10 mg/kg. Also on record: dose 10 mg/kg. The class given is functional, organism-based. In short, it runs like this:
(§1)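 Male SD rats under urethane (1 g/kg ip) and alpha-chloralose (80 mg/kg ip). Blood pressure recorded via carotid catheter and transducer, iv dosing via venous catheter. After oral drug or vehicle, phenylephrine 30 μg/kg iv. The pressor rise was expressed as % inhibition, mean ± SEM.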

Test [2] addresses Serotonin 2 (5-HT2) receptor (Rattus norvegicus, UniProt P30994+P08909+P14842). As to the kind of experiment: In vitro antagonistic activity tested against the contraction induced by 5-HT through 5-hydroxytryptamine 2 receptor in rat thoracic aortic strips. The class given is functional.
Test [3] has as its target T2, Serotonin 2 (5-HT2) receptor (Rattus norvegicus) (UniProt P30994+P08909+P14842). The experiment in a line: In vivo inhibitory activity of 10 mg/kg compound in rats against elevation of BP caused by 5-HT (300 ug/kg, iv) through 5-hydroxytryptamine 2 receptor 1 hr after oral administration. On the set-up: dose 10 mg/kg. The class given is functional, organism-based. In short, it runs like this:
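Male SD rats anesthetized with urethane (1 g/kg ip) plus alpha-chloralose (80 mg/kg ip). Carotid arterial catheter to a pressure transducer, venous catheter for injection. After oral drug or vehicle, 5-HT 300 μg/kg iv. The pressor phase following the brief hypotensive phase was measured and expressed as % inhibition, mean ± SEM.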

Test [4] deals with T3, Adrenergic receptor alpha-1 (Rattus norvegicus, UniProt P15823+P23944+P43140).
T3 sequence (P15823 whole entry): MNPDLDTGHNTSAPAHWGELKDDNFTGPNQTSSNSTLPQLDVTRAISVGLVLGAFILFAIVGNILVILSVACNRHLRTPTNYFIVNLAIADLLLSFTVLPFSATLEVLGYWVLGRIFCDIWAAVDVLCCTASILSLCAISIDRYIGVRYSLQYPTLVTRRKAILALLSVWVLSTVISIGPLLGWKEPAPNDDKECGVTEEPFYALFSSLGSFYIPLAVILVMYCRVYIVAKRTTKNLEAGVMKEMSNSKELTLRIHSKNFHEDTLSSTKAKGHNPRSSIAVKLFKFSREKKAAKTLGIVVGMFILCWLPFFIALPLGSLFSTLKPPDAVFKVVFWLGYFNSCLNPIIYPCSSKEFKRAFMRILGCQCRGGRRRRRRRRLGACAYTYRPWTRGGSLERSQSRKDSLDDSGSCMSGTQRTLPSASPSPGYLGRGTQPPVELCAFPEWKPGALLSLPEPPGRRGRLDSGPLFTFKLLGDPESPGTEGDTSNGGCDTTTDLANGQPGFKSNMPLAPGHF
T3 sequence (P23944 whole entry): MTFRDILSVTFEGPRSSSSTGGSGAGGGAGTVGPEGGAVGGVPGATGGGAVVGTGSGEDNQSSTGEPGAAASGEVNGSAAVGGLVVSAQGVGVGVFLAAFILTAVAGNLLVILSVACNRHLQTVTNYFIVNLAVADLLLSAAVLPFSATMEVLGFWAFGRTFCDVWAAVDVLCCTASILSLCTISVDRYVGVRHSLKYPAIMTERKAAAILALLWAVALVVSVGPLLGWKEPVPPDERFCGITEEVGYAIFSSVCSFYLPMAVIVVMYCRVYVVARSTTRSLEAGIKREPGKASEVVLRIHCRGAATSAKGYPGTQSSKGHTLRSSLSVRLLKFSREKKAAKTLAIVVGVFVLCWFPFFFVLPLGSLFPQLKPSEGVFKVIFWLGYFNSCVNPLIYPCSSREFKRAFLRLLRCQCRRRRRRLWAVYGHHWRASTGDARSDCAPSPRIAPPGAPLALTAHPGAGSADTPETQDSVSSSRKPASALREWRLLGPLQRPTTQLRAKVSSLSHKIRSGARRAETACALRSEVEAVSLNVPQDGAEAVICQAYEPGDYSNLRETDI
T3 sequence (P43140 whole entry): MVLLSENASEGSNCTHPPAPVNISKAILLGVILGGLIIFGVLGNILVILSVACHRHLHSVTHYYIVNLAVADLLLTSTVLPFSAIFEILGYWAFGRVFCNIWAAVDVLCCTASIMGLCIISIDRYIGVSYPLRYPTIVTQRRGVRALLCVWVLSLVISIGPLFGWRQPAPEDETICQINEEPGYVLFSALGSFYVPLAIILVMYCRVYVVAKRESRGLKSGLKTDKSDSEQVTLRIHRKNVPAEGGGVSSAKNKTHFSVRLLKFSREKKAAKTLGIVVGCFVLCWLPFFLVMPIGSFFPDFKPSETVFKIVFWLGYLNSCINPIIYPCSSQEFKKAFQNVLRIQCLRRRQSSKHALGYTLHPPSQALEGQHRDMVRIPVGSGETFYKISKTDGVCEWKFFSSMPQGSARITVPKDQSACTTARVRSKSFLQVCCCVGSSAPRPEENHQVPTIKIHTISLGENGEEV
The experiment in a line: In vitro antagonistic activity tested against the contraction induced by phenylephrine through Alpha-1 adrenergic receptor in rat thoracic aortic strips. The class given is functional. In short, it runs like this:
(§2)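 Rat thoracic aortic strips, isometric tension; equilibrated 120 min, primed with 60 mM KCl. Cumulative phenylephrine (0.01-10 μM) curve, wash, 1 h later second cumulative curve with test drug present. pA2 from the concentration-response curves where blockade is competitive (otherwise noncompetitive); single determination.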

The target in test [5] is T3, Adrenergic receptor alpha-1. The experiment in a line: In vitro antagonistic activity against the contraction induced by phenylephrine through alpha-1 receptor in rat thoracic aortic strips. The test is classed as functional. In short, it runs like this: as §2
In test [6] the target is T1, Adrenergic receptor alpha-1 (Rattus norvegicus). The experiment in a line: In vivo inhibitory activity in rats against elevation of blood pressure caused by phenylephrine (30 ug/kg, iv) through alpha-1 receptor after 1 hr of oral administration at the dose of 10 mg/kg. The test is classed as functional, organism-based. On the set-up: dose 10 mg/kg. In short, it runs like this: as §1

The target is the same in test [7]. The experiment in a line: In vitro antagonistic activity against the contraction induced by phenylephrine through Alpha-1 adrenergic receptor in rat thoracic aortic strips; NC = non-competitive inhibition. The test is classed as functional. In short, it runs like this: as §2
The target of test [8] is T2, Serotonin 2 (5-HT2) receptor (Rattus norvegicus). The experiment in a line: In vitro antagonistic activity against the contraction induced by 5-HT through 5-hydroxytryptamine 2 receptor in rat thoracic aortic strips; NC=non competitive antagonism. The test is classed as functional. To be noted: filed as antagonist. In short, it runs like this: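 Rat thoracic aortic strips, isometric tension; equilibrated 120 min, primed with 60 mM KCl. Cumulative 5-HT (0.1-100 μM) curve, wash, 1 h later second cumulative 5-HT curve with test drug present. pA2 from the concentration-response curves where blockade is competitive (otherwise noncompetitive); single determination.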

The values below come from ChEMBL document CHEMBL1126018, “Syntheses and 5-HT2 antagonist activity of bicyclic 1,2,4-triazol-3(2H)-one and 1,3,5-triazine-2,4(3H)-dione derivatives” (J Med Chem, 1992).

In general, inhibition refers to the drop in the measured response relative to a control, in per cent. A lower inhibition goes with a weak effect. For orientation: pA2 means the negative logarithm of the molar antagonist concentration that doubles the agonist concentration needed for the same response. A lower pA2 goes with lower antagonist potency.

Some results are limits rather than exact numbers.

T2 sequence (P08909 whole entry, looked up): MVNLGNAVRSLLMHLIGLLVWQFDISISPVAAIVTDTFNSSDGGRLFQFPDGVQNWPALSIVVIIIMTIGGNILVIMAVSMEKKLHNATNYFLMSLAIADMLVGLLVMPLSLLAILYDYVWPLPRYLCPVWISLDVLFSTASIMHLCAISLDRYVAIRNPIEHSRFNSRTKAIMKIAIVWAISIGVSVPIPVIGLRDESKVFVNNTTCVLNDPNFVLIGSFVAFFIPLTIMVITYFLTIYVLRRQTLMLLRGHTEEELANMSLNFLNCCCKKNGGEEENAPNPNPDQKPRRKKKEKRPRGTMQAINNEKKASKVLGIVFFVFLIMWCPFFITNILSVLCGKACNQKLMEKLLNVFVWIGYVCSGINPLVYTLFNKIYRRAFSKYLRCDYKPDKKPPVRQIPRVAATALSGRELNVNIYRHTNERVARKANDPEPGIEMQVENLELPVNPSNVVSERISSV
T2 sequence (P14842 whole entry, looked up): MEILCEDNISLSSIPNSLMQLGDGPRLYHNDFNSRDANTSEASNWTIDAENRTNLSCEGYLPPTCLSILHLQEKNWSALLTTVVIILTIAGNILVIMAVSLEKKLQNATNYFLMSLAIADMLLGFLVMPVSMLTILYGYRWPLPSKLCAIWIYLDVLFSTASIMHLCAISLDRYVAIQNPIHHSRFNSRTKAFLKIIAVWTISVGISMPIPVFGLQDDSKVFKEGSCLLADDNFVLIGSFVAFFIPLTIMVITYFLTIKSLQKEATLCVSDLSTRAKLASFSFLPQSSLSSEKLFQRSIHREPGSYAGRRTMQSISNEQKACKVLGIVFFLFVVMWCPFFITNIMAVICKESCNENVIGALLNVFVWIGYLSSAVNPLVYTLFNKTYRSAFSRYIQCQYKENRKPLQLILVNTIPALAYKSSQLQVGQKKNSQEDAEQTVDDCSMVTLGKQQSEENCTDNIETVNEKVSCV
T2 sequence (P30994 whole entry, looked up): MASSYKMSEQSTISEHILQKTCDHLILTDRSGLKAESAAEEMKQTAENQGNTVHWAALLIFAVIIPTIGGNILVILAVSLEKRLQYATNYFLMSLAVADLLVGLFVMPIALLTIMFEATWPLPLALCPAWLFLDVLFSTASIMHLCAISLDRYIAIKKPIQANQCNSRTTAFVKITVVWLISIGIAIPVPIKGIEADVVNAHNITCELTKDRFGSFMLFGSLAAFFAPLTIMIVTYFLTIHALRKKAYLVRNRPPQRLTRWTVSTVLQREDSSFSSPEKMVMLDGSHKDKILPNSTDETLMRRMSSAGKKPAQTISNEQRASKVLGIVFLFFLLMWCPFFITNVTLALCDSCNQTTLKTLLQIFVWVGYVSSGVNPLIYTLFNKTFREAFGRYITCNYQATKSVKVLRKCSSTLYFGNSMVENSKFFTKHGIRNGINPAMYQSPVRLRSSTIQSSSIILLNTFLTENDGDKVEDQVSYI

With `O=c1n(CCN2CCC(=C(c3ccc(F)cc3)c3ccc(F)cc3)CC2)nc2n1CCSC2`, the values for the inhibition in test [1] and in test [3] were 4% and 67%, respectively. Further, the pA2 in test [2] is 7.8; in test [4] it was 7.5.
For the compound `O=c1n(CCN2CCC(=C(c3ccc(F)cc3)c3ccc(F)cc3)CC2)nc2n1CCCO2`, the figures for the inhibition in test [1] and in test [3] were 16% and 89%, respectively. Further, the pA2 in test [4] worked out at 7.8.
As to `O=C(c1ccc(F)cc1)C1CCN(CCCn2c(=O)nc3n(c2=O)CCCC3)CC1`, the figures for the inhibition in test [1] and in test [3] were 53% and 78%, respectively. Moreover, the pA2 in test [2] is on record as 6.5; in test [4] it was 7.3.
On the same counts, the results for `N#CC(=C1CCN(CCn2nc3n(c2=O)CCCC3)CC1)c1ccc(F)cc1` are 2%, 32%, 6.7 and 6.3.
`O=c1n(CCN2CCC(=C(c3ccc(F)cc3)c3ccc(F)cc3)CC2)nc2n1CCC2`: the figures for the pA2 in test [2] and in test [5] were 7.1 and 6.9, respectively. Further, the inhibition in test [3] came out at 74%; in test [6], 6%.
Regarding `O=C(c1ccc(F)cc1)C1CCN(CCn2nc3n(c2=O)CCOC3)CC1`, the inhibition was found to be 36% in test [1] and 62% in test [3]. The pA2 came out at 7.4 in test [2] and 6.3 in test [4].
In the case of `O=C(c1ccc(F)cc1)C1CCN(CCn2nc3n(c2=O)CCCCC3)CC1`, the pA2 entry is recorded as “Non-competitive inhibition” in test [7] and “Non-competitive antagonist” in test [8].
As for `O=c1nc2n(c(=O)n1CCN1CCC(=C(c3ccc(F)cc3)c3ccc(F)cc3)CC1)CCCC2`, the pA2 was determined as 8.3 in test [2] and 6.8 in test [5]. Moreover, the inhibition in test [3] worked out at 93%; in test [6] it was 12%.
Consider `O=C(c1ccc(F)cc1)C1(O)CCN(CCn2nc3n(c2=O)CCCC3)CC1`, for which the results for the inhibition in test [1] and in test [3] were 15% and 85%, respectively. Moreover, the values for the pA2 in test [2] and in test [4] were 6.8 and 7, respectively.
`O=C(c1ccc(F)cc1)C1(O)CCN(CCn2c(=O)nc3n(c2=O)CCCC3)CC1`: the inhibition was 20% in test [1] and 83% in test [3]. Moreover, the pA2 was 6.7 in test [2] and 7.2 in test [4].
Take `O=C(c1ccc(F)cc1)C1CCN(CCn2c(=O)nc3n(c2=O)CCCCC3)CC1`: the inhibition amounted to 15% in test [1] and 78% in test [3]. For the same compound, the pA2 in test [2] was 7.8; in test [4], 6.9.
Taken in the same sequence, the figures for `O=C(c1ccc(F)cc1)C1CCN(CCn2nc3n(c2=O)CCC3)CC1` were 36%, 65%, 6.8 and 6.4.
As to `O=c1nc2sccn2c(=O)n1CCN1CCC(=C(c2ccc(F)cc2)c2ccc(F)cc2)CC1`, the inhibition in test [1] amounted to 20%; in test [3] it was 93%. The pA2 was 7.1 in test [2] and less than 6 in test [4].
On the same counts, the results for `O=C(c1ccc(F)cc1)C1CCN(CCn2nc3n(c2=O)CCCC3)CC1c1ccc(F)cc1` (stereo not given) are 15%, 90%, 6.8 and 6.8.
On to `COc1ccc(C(=C2CCN(CCn3nc4n(c3=O)CCCC4)CC2)c2ccc(OC)cc2)cc1`, for which the pA2 in test [2] is on record as 6.8; in test [5], 7.2. Further, the inhibition came out at 41% in test [3] and 4% in test [6].
Consider `O=C(c1ccc(F)cc1)C1(c2ccc(F)cc2)CCN(CCn2nc3n(c2=O)CCCC3)CC1`, for which the inhibition in test [1] was 6%; in test [3] it was 11%. The pA2 in test [2] is listed as 6; in test [4], less than 6.
For the compound `O=C(c1ccc(F)cc1)C1(O)CCN(CCCn2nc3n(c2=O)CCCCC3)CC1`, the pA2 in test [2] is 7.3; in test [4] it was 7.6. Moreover, in test [3], the inhibition was 72%.
On to `O=C(c1ccc(F)cc1)C1CCN(CCn2c(=O)nc3n(c2=O)CCC3)CC1`, for which the values for the inhibition in test [1] and in test [3] were 23% and 67%, respectively. The results for the pA2 in test [2] and in test [4] were 7.3 and 7.1, respectively.
On the same counts, the results for `O=c1n(CCN2CCC(=C(c3ccc(F)cc3)c3ccc(F)cc3)CC2)nc2n1CCOC2` are 10%, 60%, 7.2 and 6.6.
As to `O=c1n(CCN2CCC(=C(c3ccccc3)c3ccc(F)cc3)CC2)nc2n1CCCCC2`, the inhibition is 7% in test [1] and 84% in test [3]. Further, the pA2 in test [2] was found to be 7.3; in test [4], 6.4.
Turning to `O=C(c1ccc(F)cc1)C1CCN(CCn2c(=O)nc3sccn3c2=O)CC1`, the inhibition in test [1] is 50%; in test [3] it was 79%. Moreover, the pA2 was 7.9 in test [2] and “Non-competitive inhibition” in test [7].
For the compound `O=c1nc2n(c(=O)n1CCN1CCC(=C(c3ccc(F)cc3)c3ccc(F)cc3)CC1)CCC2`, the inhibition was found to be 8% in test [1] and 83% in test [3]. In addition, the pA2 in test [2] was found to be 8.3; in test [5], 6.8.
Regarding `O=c1n(CCN2CCC(=C(c3ccc(F)cc3)c3ccc(F)cc3)CC2)nc2n1CCCCC2`, the pA2 was determined as 8.5 in test [2] and 7 in test [5]. The inhibition was determined as 90% in test [3] and 3% in test [6].
Take `O=C(c1ccc(F)cc1)C1CCN(CCn2c(=O)nc3ccccn3c2=O)CC1`: the pA2 in test [2] is reported as 8.1; in test [4], 7.5.
On to `O=C(c1ccc(F)cc1)C1CCN(CCn2nc3n(c2=O)CCCC3)CC1`, for which the inhibition in test [1] was 32%; in test [3], 91%. Further, the pA2 in test [2] was 7.4; in test [4], less than 6.
On to `O=C(c1ccc(F)cc1)C1CCN(CCCn2nc3n(c2=O)CCCC3)CC1`, for which the values for the pA2 in test [2] and in test [4] were 7.7 and 7.8, respectively.
For `O=c1n(CCN2CCC(=C(c3ccccc3)c3ccccc3)CC2)nc2n1CCCCC2`, the inhibition in test [1] turned out to be 3%; in test [3] it was 42%. Besides, the pA2 in test [2] was 7; in test [4], less than 6.
